Calls of active or inactive are those of the source. No cut-off for these calls is given here.
What was measured:
Staphylococcus aureus [1] = experiment: Antibacterial activity against non-beta-lactamase producing Staphylococcus aureus ATCC 25923 at 10 ug/disc after overnight incubation by disc diffusion assay; format: functional, organism-based
Procedure, shortened: (§1)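 Isolates were held at −80 °C. Five colonies were suspended in Mueller-Hinton broth to a 0.5 McFarland density and swabbed onto MH agar. Discs carried 10 μg compound, applied in methanol and dried at room temperature. Plates were incubated overnight at 37 °C, and the zone of inhibition was measured in mm from the disc edge. Controls were methanol-only and penicillin discs. Run blinded, in triplicate.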

Moraxella catarrhalis [2] = experiment: Antibacterial activity against beta-lactamase producing Moraxella catarrhalis isolate 5 at 10 ug/disc after overnight incubation by disc diffusion assay; format: functional; conditions: for zone of inhibition at 10 µg/disc: read-out: IZ; procedure, shortened: as §1
Pseudomonas aeruginosa [3] = experiment: Antibacterial activity against non-beta-lactamase producing Pseudomonas aeruginosa ATCC 27853 at 10 ug/disc after overnight incubation by disc diffusion assay; format: functional, organism-based; procedure, shortened: as §1
Moraxella catarrhalis [4] = experiment: Antibacterial activity against beta-lactamase producing Moraxella catarrhalis isolate 4 at 10 ug/disc after overnight incubation by disc diffusion assay; format: functional; conditions: for zone of inhibition at 10 µg/disc: read-out: IZ; procedure, shortened: as §1
Pseudomonas aeruginosa [5] = experiment: Antibacterial activity against non-beta-lactamase producing Pseudomonas aeruginosa ATCC 27853 after 48 hrs by microdilution broth method; format: functional, organism-based
Procedure, shortened: (§2)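 Broth microdilution followed CLSI guidelines. Compound was dissolved in 95% ethanol, diluted at least 10-fold into Mueller-Hinton broth, then serially two-fold diluted from 500 to 15.6 μg/mL. Actively growing culture was added at 5 × 10^5 cells/mL. Plates ran 48 h at 37 °C, scored for visible growth at 24 and 48 h. MIC was the lowest concentration without growth. For MBC, 10 μL from each clear well was plated on MH agar. Controls were ethanol and penicillin. Triplicate.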

Moraxella catarrhalis [6] = experiment: Antibacterial activity against beta-lactamase producing Moraxella catarrhalis isolate 3 at 10 ug/disc after overnight incubation by disc diffusion assay; format: functional; procedure, shortened: as §1
Moraxella catarrhalis [7] = experiment: Antibacterial activity against beta-lactamase producing Moraxella catarrhalis isolate 2 at 10 ug/disc after overnight incubation by disc diffusion assay; format: functional; conditions: for zone of inhibition at 10 µg/disc: read-out: IZ; procedure, shortened: as §1
Moraxella catarrhalis [8] = experiment: Antibacterial activity against beta-lactamase producing Moraxella catarrhalis isolate 1 at 10 ug/disc after overnight incubation by disc diffusion assay; format: functional; conditions: for zone of inhibition at 10 µg/disc: read-out: IZ; procedure, shortened: as §1
Staphylococcus aureus [9] = experiment: Antibacterial activity against non-beta-lactamase producing Staphylococcus aureus ATCC 25923 after 48 hrs by microdilution broth method; format: functional, organism-based; procedure, shortened: as §2
Enterococcus faecalis [10] = experiment: Antibacterial activity against non-beta-lactamase producing Enterococcus faecalis ATCC 29212 after 48 hrs by microdilution broth method; format: functional, organism-based; procedure, shortened: as §2
Enterococcus faecalis [11] = experiment: Antibacterial activity against non-beta-lactamase producing Enterococcus faecalis ATCC 29212 at 10 ug/disc after overnight incubation by disc diffusion assay; format: functional, organism-based; procedure, shortened: as §1
Escherichia coli [12] = experiment: Antibacterial activity against non-beta-lactamase producing Escherichia coli ATCC 25922 after 48 hrs by microdilution broth method; format: functional, organism-based; procedure, shortened: as §2
Escherichia coli [13] = experiment: Antibacterial activity against non-beta-lactamase producing Escherichia coli ATCC 25922 at 10 ug/disc after overnight incubation by disc diffusion assay; format: functional, organism-based; procedure, shortened: as §1
Moraxella catarrhalis [14] = experiment: Antibacterial activity against beta-lactamase producing Moraxella catarrhalis isolate 4 at 500 ug/ml after overnight incubation by disc diffusion assay; format: functional, organism-based
[15] = test system: Mycobacterium tuberculosis; experiment: Antimycobacterial activity against wild type Mycobacterium tuberculosis H37Rv at 200 ug/ml by Alamar blue assay; format: functional, organism-based
Moraxella catarrhalis [16] = experiment: Antibacterial activity against beta-lactamase producing Moraxella catarrhalis isolate 5 at 500 ug/ml after overnight incubation by disc diffusion assay; format: functional, organism-based
Moraxella catarrhalis [17] = experiment: Antibacterial activity against beta-lactamase producing Moraxella catarrhalis isolate 6 at 500 ug/ml after overnight incubation by disc diffusion assay; format: functional, organism-based
Moraxella catarrhalis [18] = experiment: Antibacterial activity against beta-lactamase producing Moraxella catarrhalis isolate 3 at 500 ug/ml after overnight incubation by disc diffusion assay; format: functional, organism-based
Moraxella catarrhalis [19] = experiment: Antibacterial activity against beta-lactamase producing Moraxella catarrhalis isolate 2 at 500 ug/ml after overnight incubation by disc diffusion assay; format: functional, organism-based

| Compound | Activity (Staphylococcus aureus [1]) | Activity (Pseudomonas aeruginosa [3]) | Activity (Pseudomonas aeruginosa [5]) | inhibition zone (IZ) (Moraxella catarrhalis [6]) | Activity (Staphylococcus aureus [9]) | Activity (Enterococcus faecalis [10]) | Activity (Enterococcus faecalis [11]) | Activity (Escherichia coli [12]) | Activity (Escherichia coli [13]) | antibacterial activity (active/not active) (Moraxella catarrhalis [14]) | inhibition zone (IZ) (Moraxella catarrhalis [4]) | inhibition zone (IZ) (Moraxella catarrhalis [7]) | antimycobacterial activity (active/not active) [15] | antibacterial activity (active/not active) (Moraxella catarrhalis [16]) | antibacterial activity (active/not active) (Moraxella catarrhalis [17]) | antibacterial activity (active/not active) (Moraxella catarrhalis [18]) | antibacterial activity (active/not active) (Moraxella catarrhalis [19]) | inhibition zone (IZ) (Moraxella catarrhalis [2]) | inhibition zone (IZ) (Moraxella catarrhalis [8]) | also measured |
| --- | --- | --- | --- | --- | --- | --- | --- | --- | --- | --- | --- | --- | --- | --- | --- | --- | --- | --- | --- | --- |
| CCC(C=O)(CC)SSC(C=O)(CC)CC | inactive | inactive | inactive | inactive | inactive | inactive | inactive | inactive | inactive |  |  |  |  |  |  |  |  |  |  | zone of inhibition at 10 µg/disc (Moraxella catarrhalis [2]): 10 mm; zone of inhibition at 10 µg/disc (Moraxella catarrhalis [4]): 5 mm; zone of inhibition at 10 µg/disc (Moraxella catarrhalis [7]): 10 mm; zone of inhibition at 10 µg/disc (Moraxella catarrhalis [8]): 10 mm |
| CCC(S)(CC)CO | inactive | inactive | inactive | inactive | inactive | inactive | inactive | inactive | inactive |  |  |  |  |  |  |  |  |  |  | zone of inhibition at 10 µg/disc (Moraxella catarrhalis [2]): 12 mm; zone of inhibition at 10 µg/disc (Moraxella catarrhalis [4]): 3 mm; zone of inhibition at 10 µg/disc (Moraxella catarrhalis [7]): 3 mm; zone of inhibition at 10 µg/disc (Moraxella catarrhalis [8]): 5 mm |
| CCOC(=O)CN1C(=O)C(OC)C1C(CC)(CC)SSC(C=O)(CC)CC (racemic) | inactive | inactive | inactive | inactive | inactive | inactive | inactive | inactive | inactive | Active | inactive | inactive | Active | Active | Active | Active | Active |  |  | zone of inhibition at 10 µg/disc (Moraxella catarrhalis [2]): 3 mm; zone of inhibition at 10 µg/disc (Moraxella catarrhalis [8]): 20 mm |
| CCOC(=O)CN1C(=O)C(OC)C1C(C)(C)SSC (racemic) | inactive | inactive | inactive | inactive | inactive | inactive | inactive | inactive | inactive | Active | inactive | inactive | Active | Active | Active | Active | Active | inactive | inactive |  |
| CCOC(=O)CN1C(=O)C(OC)C1C(S)(CC)CC (racemic) | inactive | inactive | inactive |  | inactive | inactive | inactive | inactive | inactive | inactive |  |  | inactive | inactive | inactive | inactive | inactive |  |  |  |
| Nc1ccc(SC2CC(=O)N2)cc1 (racemic) | inactive | inactive | inactive |  | inactive | inactive | inactive | inactive | inactive | Active |  |  | Active | Active | Active | Active | Active |  |  |  |
| O=C1CC(SCCCO)N1 (racemic) | inactive | inactive | inactive |  | inactive | inactive | inactive | inactive | inactive | inactive |  |  | inactive | inactive | inactive | inactive | inactive |  |  |  |
| O=C1CC(SCCO)N1 (racemic) | inactive | inactive | inactive |  | inactive | inactive | inactive | inactive | inactive | inactive |  |  | inactive | inactive | inactive | inactive | inactive |  |  |  |
| O=C1CC(Sc2ccc(S)cc2)N1S(=O)(=O)O (racemic) | inactive | inactive | inactive |  | inactive | inactive | inactive | inactive | inactive | Active |  |  | Active | Active | Active | Active | Active |  |  |  |
| O=C1CC(Sc2ccccc2)N1 (racemic) | inactive | inactive | inactive | inactive | inactive | inactive | inactive | inactive | inactive | inactive | inactive | inactive | inactive | inactive | inactive | inactive | inactive | inactive | inactive |  |
| O=C1CC(Sc2ccccc2)N1S(=O)(=O)O (racemic) | inactive | inactive | inactive | inactive | inactive | inactive | inactive | inactive | inactive |  | inactive | inactive |  |  |  |  |  | inactive | inactive |  |
| O=C1CC(Sc2cccs2)N1S(=O)(=O)O (racemic) | inactive | inactive | inactive | inactive | inactive | inactive | inactive | inactive | inactive | Active | inactive | inactive | Active | Active | Active | Active | Active | inactive | inactive |  |

— ChEMBL document CHEMBL1914320, “C4-alkylthiols with activity against Moraxella catarrhalis and Mycobacterium tuberculosis” (Bioorg Med Chem, 2011)
